Our source for the Protected mice values is ChEMBL document CHEMBL1138647, “Carbonic anhydrase inhibitors. Design of anticonvulsant sulfonamides incorporating indane moieties” (Bioorg Med Chem Lett, 2004).

This assay relates to Mus musculus. Put plainly: Percent of mice (n=8) protected against seizures induced by a maximal electroshock (50mA,0.2s) after 30 mg/kg compound was injected intraperitoneally. Particulars: route intraperitoneal. It counts as functional. The method in brief: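 Mice, n = 8 per group, received 30mg/kg ip 3h before a maximal electroshock (50mA, 0.2s). The read-out was the percentage of animals protected against the induced seizures.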
In general terms: The maximal electroshock test induces tonic seizures with an electrical stimulus.
Compound `NS(=O)(=O)c1ccc2c(c1)CC(NC(=O)c1c(F)c(F)c(F)c(F)c1F)C2` (centres undefined) yielded a Protected mice of 38%.

For the compound `CC(=O)NC1Cc2ccc(S(N)(=O)=O)cc2C1` (centres undefined), the Protected mice is given as 38%.

Regarding `COc1ccc(Cl)cc1C(=O)NC1Cc2ccc(S(N)(=O)=O)cc2C1.O` (centres undefined), the Protected mice stood at 38%.

`NC1Cc2ccc(S(=O)(=O)O)cc2C1` (centres undefined) registered a Protected mice of 0%.

Compound `NS(=O)(=O)c1ccc2c(c1)CC(NC(=O)c1c(F)c(F)cc(F)c1F)C2` (centres undefined) showed a Protected mice of 13%.

Consider `CC(=O)NC1Cc2ccc(S(=O)(=O)O)cc2C1.O` (centres undefined), for which the Protected mice came to 0%.

As for `NS(=O)(=O)c1ccc2c(c1)CC(NC(=O)c1ccc(Cl)cc1)C2` (centres undefined), the Protected mice is given as 31%.

In the case of `Cl.NC1Cc2ccc(S(N)(=O)=O)cc2C1` (centres undefined), the Protected mice stood at 0%.

Compound `CC(=O)/N=c1/sc(S(N)(=O)=O)nn1C` [METHAZOLAMIDE] returned a Protected mice of 100%.
